Test results published in ChEMBL document CHEMBL1149790, “Synthesis of some novel thiourea derivatives obtained from 5-[(4-aminophenoxy)methyl]-4-alkyl/aryl-2,4-dihydro-3H-1,2,4-triazole-3-thiones and evaluation as antiviral/anti-HIV and anti-tuberculosis agents” (Eur J Med Chem, 2008).
≈ marks a conversion by molar mass, not a printed value.

Legend:
[1] = tested on: Vesicular stomatitis virus; assay: Antiviral activity against in Vesicular stomatitis virus in human HEL cells assessed as reduction of virus-induced cytopathogenicity; format: functional
Method in brief: (§1)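 Confluent cell monolayers (E6SM, HEL, HeLa or Vero, per line) inoculated with 100 CCID50 virus; 1 h adsorption, residual virus removed, then incubated with compound at 400, 200, 100 … µg/ml. Cytopathicity scored once complete in untreated virus controls; MIC = concentration inhibiting virus-induced cytopathicity.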

[2] = tested on: Human alphaherpesvirus 2; assay: Antiviral activity against HSV2 G in human HEL cells assessed as reduction of virus-induced cytopathogenicity; format: functional; details: Human alphaherpesvirus 2, G; method in brief: as §1
[3] = Cytotoxicity against human HEL cells assessed as reduction of cell growth; format: cell-based
Method in brief: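 HEL cells; CC50 = compound concentration reducing cell growth by 50%.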

[4] = tested on: Human alphaherpesvirus 2; assay: Antiviral activity against HSV2 G in human E6SM cells assessed as reduction of virus-induced cytopathogenicity; format: functional; details: Human alphaherpesvirus 2, G; method in brief: as §1
[5] = tested on: Human alphaherpesvirus 1; assay: Antiviral activity against HSV1 KOS in human HEL cells assessed as reduction of virus-induced cytopathogenicity; format: functional; details: Human alphaherpesvirus 1, KOS; method in brief: as §1
[6] = tested on: Human alphaherpesvirus 1; assay: Antiviral activity against thymidine kinase deficient and acyclovir resistant HSV1 KOS in human HEL cells assessed as reduction of virus-induced cytopathogenicity; format: functional; details: Human alphaherpesvirus 1, KOS; method in brief: as §1
[7] = Cytotoxicity against human HEL cells assessed as alteration of cell morphology; format: cell-based
Method in brief: (§2)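 Uninfected cell cultures exposed to test compounds alongside antiviral assays; minimum cytotoxic concentration (MCC) = concentration causing a microscopically detectable alteration of cell morphology.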

[8] = Cytotoxicity against human E6SM cells; format: cell-based; details: E6SM cells; method in brief: as §2
[9] = tested on: Vesicular stomatitis virus; assay: Antiviral activity against in Vesicular stomatitis virus in human E6SM cells assessed as reduction of virus-induced cytopathogenicity; format: functional; method in brief: as §1
[10] = tested on: Human alphaherpesvirus 1; assay: Antiviral activity against thymidine kinase deficient and acyclovir resistant HSV1 KOS in human E6SM cells assessed as reduction of virus-induced cytopathogenicity; format: functional; details: Human alphaherpesvirus 1, KOS; method in brief: as §1
[11] = tested on: Human alphaherpesvirus 1; assay: Antiviral activity against HSV1 KOS in human E6SM cells assessed as reduction of virus-induced cytopathogenicity; format: functional; details: Human alphaherpesvirus 1, KOS; method in brief: as §1
[12] = tested on: Respiratory syncytial virus; assay: Antiviral activity against respiratory syncytial virus in human HeLa cells assessed as inhibition of virus-induced cytopathogenicity; format: functional; method in brief: as §1
[13] = tested on: Human betaherpesvirus 5; assay: Antiviral activity against human cytomegalovirus Davis infected HEL cells assessed as reduction in virus plaque formation; format: functional, organism-based; details: Human betaherpesvirus 5, Davis
[14] = tested on: Mammalian orthoreovirus 1; assay: Antiviral activity against Reo virus 1 in african green monkey Vero cells assessed as reduction of virus-induced cytopathogenicity; format: functional; method in brief: as §1
[15] = tested on: Sindbis virus; assay: Antiviral activity against Sindbis virus in african green monkey Vero cells assessed as reduction of virus-induced cytopathogenicity; format: functional; method in brief: as §1
[16] = tested on: Human alphaherpesvirus 3; assay: Antiviral activity against TK+ VZV OKA infected HEL cells assessed as reduction in virus plaque formation; format: functional, organism-based; details: Human alphaherpesvirus 3, OKA
[17] = Cytotoxicity against human HeLa cells; format: cell-based; method in brief: as §2
[18] = tested on: Human betaherpesvirus 5; assay: Antiviral activity against human cytomegalovirus AD169 infected HEL cells assessed as reduction in virus plaque formation; format: functional, organism-based; details: Human betaherpesvirus 5, AD169, HEL
[19] = Cytotoxicity against human MT4 cells by MTT assay; format: cell-based
Method in brief: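 Mock-infected MT-4 cells (6 × 10⁵ cells/ml) with serial five-fold compound dilutions in triplicate; MTT reduction read at 540 and 690 nm after 5 days, median OD of three wells; CC50 = concentration reducing OD540 of mock-infected control by 50%.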

[20] = tested on: Human alphaherpesvirus 3; assay: Antiviral activity against TK- VZV 07/1 infected HEL cells assessed as reduction in virus plaque formation; format: functional, organism-based; details: Human alphaherpesvirus 3, 07/1, HEL
[21] = tested on: Coxsackievirus B4; assay: Antiviral activity against Coxsackie virus B4 in human HeLa cells assessed as inhibition of virus-induced cytopathogenicity; format: functional; details: Enterovirus B; method in brief: as §1
[22] = tested on: Human respirovirus 3; assay: Antiviral activity against Parainfluenza 3 virus in african green monkey Vero cells assessed as reduction of virus-induced cytopathogenicity; format: functional; method in brief: as §1
[23] = tested on: Human immunodeficiency virus 2; assay: Antiviral activity against HIV2 ROD in human MT4 cells assessed as protection against virus-induced cytopathogenicity by MTT assay; format: functional, organism-based; set-up: Activity: concentration or dose not given beside the values; details: for IC50: Human immunodeficiency virus 2, ROD, MT4
Method in brief: (§3)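 MT-4 cells at 6 × 10⁵ cells/ml infected with HIV-1 IIIB or HIV-2 ROD at 100–300 CCID50; compounds in serial five-fold dilutions, triplicate mock- and virus-infected wells. MTT viability read at 540 and 690 nm after 5 days, median OD of three wells; EC50 = 50% protection from viral cytopathic effect.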

[24] = tested on: Human immunodeficiency virus 1; assay: Antiviral activity against HIV1 3B in human MT4 cells assessed as protection against virus-induced cytopathogenicity by MTT assay; format: functional, organism-based; set-up: Activity: concentration or dose not given beside the values; details: for IC50: Human immunodeficiency virus 1, 3B, MT4; method in brief: as §3
[25] = tested on: Vesicular stomatitis virus; assay: Antiviral activity against vesicular stomatitis virus in human HeLa cells assessed as inhibition of virus-induced cytopathogenicity; format: functional; method in brief: as §1
[26] = tested on: Vero; assay: Cytotoxicity against african green monkey Vero cells; format: cell-based; details: chlorocebus sabaeus; method in brief: as §2
[27] = tested on: Punta Toro virus; assay: Antiviral activity against Punta Toro virus in african green monkey Vero cells assessed as reduction of virus-induced cytopathogenicity; format: functional; method in brief: as §1
[28] = tested on: Coxsackievirus B4; assay: Antiviral activity against Coxsackie virus B4 in african green monkey Vero cells assessed as reduction of virus-induced cytopathogenicity; format: functional; details: Enterovirus B; method in brief: as §1

Compound	MIC [1] [µg/mL]	MIC [2] [µg/mL]	CC50 [3] [µg/mL]	MIC [4] [µg/mL]	MIC [5] [µg/mL]	MIC [6] [µg/mL]	MCC [7] [µg/mL]	MCC [8] [µg/mL]	MIC [9] [µg/mL]	MIC [10] [µg/mL]	MIC [11] [µg/mL]	MIC [12] [µg/mL]	EC50 [13] [µg/mL]	MIC [14] [µg/mL]	MIC [15] [µg/mL]	EC50 [16] [µg/mL]	MCC [17] [µg/mL]	EC50 [18] [µg/mL]	CC50 [19] [µg/mL]	EC50 [20] [µg/mL]	other results
Nc1nc2c(ncn2COCCO)c(=O)[nH]1 [ACYCLOVIR]	> 400	0.384 (≈ 1.71 µM)	200 (≈ 888 µM)	0.384 (≈ 1.71 µM)	0.384 (≈ 1.71 µM)	48 (≈ 213 µM)	> 400	> 400	> 400	48 (≈ 213 µM)	0.384 (≈ 1.71 µM)	–	–	–	–	–	–	–	–	–	–
C=CCNC(=S)Nc1ccc(OCc2n[nH]c(=S)n2C)cc1	> 400	240 (≈ 715 µM)	> 50	240 (≈ 715 µM)	> 400	240 (≈ 715 µM)	> 400	> 400	> 400	240 (≈ 715 µM)	> 400	> 80	> 100	> 80	> 80	> 100	400	> 100	≥ 107	> 100	MIC [21]: > 80 µg/mL; MIC [22]: > 80 µg/mL; Activity [23]: 3%; IC50 [23]: > 114 µg/mL; Activity [24]: 1.5%; IC50 [24]: > 107 µg/mL; MIC [25]: > 80 µg/mL; Activity [26]: 400 µg/mL; MIC [27]: > 80 µg/mL; MIC [28]: 48 µg/mL (≈ 143 µM)
Cn1c(COc2ccc(N)cc2)n[nH]c1=S	> 400	80 (≈ 339 µM)	> 50	80 (≈ 339 µM)	400 (≈ 1690 µM)	80 (≈ 339 µM)	> 400	> 400	> 400	80 (≈ 339 µM)	400 (≈ 1690 µM)	> 400	> 100	> 3.2	> 3.2	> 100	> 400	> 100	≥ 119	> 100	MIC [21]: > 400 µg/mL; MIC [22]: > 3.2 µg/mL; Activity [23]: 4%; IC50 [23]: > 125 µg/mL; Activity [24]: 2.5%; IC50 [24]: > 125 µg/mL; MIC [25]: > 400 µg/mL; Activity [26]: 16 µg/mL; MIC [27]: > 3.2 µg/mL; MIC [28]: > 3.2 µg/mL
CCNC(=S)Nc1ccc(OCc2n[nH]c(=S)n2-c2ccccc2)cc1	> 400	> 400	> 50	> 400	> 400	> 400	> 400	> 400	> 400	> 400	> 400	> 80	> 100	> 80	> 80	> 100	400	> 100	22 (≈ 57.1 µM)	> 100	MIC [21]: > 80 µg/mL; MIC [22]: > 80 µg/mL; Activity [23]: 11%; IC50 [23]: > 19.4 µg/mL; Activity [24]: 1%; IC50 [24]: > 15 µg/mL; MIC [25]: > 80 µg/mL; Activity [26]: 400 µg/mL; MIC [27]: > 80 µg/mL; MIC [28]: 80 µg/mL (≈ 208 µM)
Nc1nc2c(ncn2COC(CO)CO)c(=O)[nH]1 [GANCICLOVIR]	> 100	0.032 (≈ 0.125 µM)	87 (≈ 341 µM)	0.032 (≈ 0.125 µM)	0.032 (≈ 0.125 µM)	2.4 (≈ 9.4 µM)	> 100	> 100	> 100	2.4 (≈ 9.4 µM)	0.032 (≈ 0.125 µM)	–	1.9 (≈ 7.44 µM)	–	–	–	–	0.64 (≈ 2.51 µM)	–	–	–
